The text below walks through data of ChEMBL document CHEMBL1151748, “Synthesis, modeling, and RET protein kinase inhibitory activity of 3- and 4-substituted beta-carbolin-1-ones” (J Med Chem, 2008).

For assay [1], the system named is NIH3T3. The assay is described as follows: Antiproliferative activity against mouse NIH3T3 cells expressing RET C634R mutant associated with MEN2A syndrome after 72 hrs. The following applies: NIH3T3, 72 h.
The subject of assay [2] is NIH3T3. The assay is described as follows: Antiproliferative activity against mouse NIH3T3 cells after 72 hrs. The following applies: NIH3T3, 72 h.
Assay [3] addresses Proto-oncogene tyrosine-protein kinase receptor Ret (Homo sapiens, UniProt P07949). The assay is described as follows: Inhibition of recombinant RET active protein by immunoblotting. On the technique in general: A western blot detects proteins with antibodies after separation by electrophoresis.
For assay [4], the system named is NIH3T3. Put plainly: Antiproliferative activity against mouse NIH3T3 cells transfected with H-RAS oncogene after 72 hrs. The conditions noted are these: NIH3T3, 72 h.
Assay [5] deals with NIH3T3. The assay is described as follows: Inhibition of RET oncoprotein expression in mouse NIH3T3 cells transfected with RET C634R mutant associated with MEN2A syndrome at 2.5 to 10 uM after 24 hrs by Western blot. In kind it is functional, cell-based. The method, boiled down: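 NIH3T3MEN2A cells were exposed to compound or to DMSO vehicle for 24 h. Whole-cell lysates were Western blotted with anti-Ret (H300) and anti-phospho-Ret (Y1062) antibodies. Actin served as the loading control, and a lysate of untreated parental NIH3T3 cells was run alongside.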

pIC50: −log10 of the molar value. The source made the active and inactive calls. No cut-off for these calls is given here. Bounds are passed on as bounds.

Chain of Proto-oncogene tyrosine-protein kinase receptor Ret (P07949 whole entry): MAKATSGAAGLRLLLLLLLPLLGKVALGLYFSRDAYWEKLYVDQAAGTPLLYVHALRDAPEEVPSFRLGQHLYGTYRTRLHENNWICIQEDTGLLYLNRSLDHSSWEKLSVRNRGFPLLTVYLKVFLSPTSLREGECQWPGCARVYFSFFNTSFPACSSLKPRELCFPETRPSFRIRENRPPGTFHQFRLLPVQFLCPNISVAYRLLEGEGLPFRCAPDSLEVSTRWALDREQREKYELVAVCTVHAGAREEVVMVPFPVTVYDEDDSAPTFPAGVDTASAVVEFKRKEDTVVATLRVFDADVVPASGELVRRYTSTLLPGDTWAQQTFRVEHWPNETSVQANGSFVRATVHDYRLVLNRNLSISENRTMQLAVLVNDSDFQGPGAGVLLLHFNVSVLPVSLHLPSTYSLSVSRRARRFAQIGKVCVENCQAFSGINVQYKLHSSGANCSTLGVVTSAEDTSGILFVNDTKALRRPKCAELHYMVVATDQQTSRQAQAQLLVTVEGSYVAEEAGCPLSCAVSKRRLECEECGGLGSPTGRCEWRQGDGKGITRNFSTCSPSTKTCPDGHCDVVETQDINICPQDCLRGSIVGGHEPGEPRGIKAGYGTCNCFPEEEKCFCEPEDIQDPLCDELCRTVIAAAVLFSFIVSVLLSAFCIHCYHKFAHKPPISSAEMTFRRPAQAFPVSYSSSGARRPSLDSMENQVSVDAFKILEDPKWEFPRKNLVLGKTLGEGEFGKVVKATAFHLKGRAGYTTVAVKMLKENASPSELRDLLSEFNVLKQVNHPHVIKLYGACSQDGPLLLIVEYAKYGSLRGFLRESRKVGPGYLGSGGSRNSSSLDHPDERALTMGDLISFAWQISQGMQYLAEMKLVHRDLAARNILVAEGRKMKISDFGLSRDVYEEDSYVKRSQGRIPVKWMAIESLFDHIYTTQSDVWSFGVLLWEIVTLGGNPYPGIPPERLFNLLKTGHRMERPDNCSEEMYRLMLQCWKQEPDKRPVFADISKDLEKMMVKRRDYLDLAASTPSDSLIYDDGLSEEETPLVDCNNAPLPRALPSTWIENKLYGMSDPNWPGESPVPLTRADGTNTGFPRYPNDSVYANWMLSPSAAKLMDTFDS

On to `COc1cc2c3c(n(C)c2cc1OC)C(=O)N(C)CC=C3c1ccc(O)cc1`, for which, in the assay on NIH3T3 [1], the negative-log IC50 (pIC50) (commonly the negative decadic logarithm of the IC50, by convention in mol/L) is 4.74.

Regarding `COc1cc2c3c(-c4ccc(O)cc4)c[nH]c(=O)c3n(Cc3ccccc3)c2cc1OC`, the results for the pIC50 in the assay with NIH3T3 [1] and in the assay on NIH3T3 [2] were 5.12 and 4.75, respectively.

`COc1cc2c3c(n(C)c2cc1OC)C(=O)NCC=C3C`: the pIC50 with NIH3T3 [1] is 4.78.

Consider `COc1cc2c3ccn(Cc4ccccc4)c(=O)c3n(C)c2cc1OC`, for which the pIC50 in the assay on NIH3T3 [1] is 4.80; in assay [3], less than 6.22.

In the assay with NIH3T3 [1], `COc1cc2c3cc(-c4ccccc4)[nH]c(=O)c3n(C)c2cc1OC` showed a pIC50 of 4.46.

Take `COc1cc2[nH]c3c(=O)[nH]cc(-c4ccc(O)cc4)c3c2cc1OC`: the pIC50 in the assay on NIH3T3 [1] is 5.33; in the assay with NIH3T3 [2], 4.86; with NIH3T3 [4], 4.87; in assay [3] it was 6.96.

Turning to `COc1cc2c3c(n(C)c2cc1OC)C(=O)NCC=C3c1ccc(O)cc1`, the pIC50 with NIH3T3 [1] is 4.84.

On to `COc1ccc2c(c1)c1c(-c3ccc(O)cc3)c[nH]c(=O)c1n2C`, for which the pIC50 with NIH3T3 [1] was 4.91; with NIH3T3 [2] it was 4.60; with NIH3T3 [4], less than 4.52.

`COc1cc2c3c(-c4ccccc4)c[nH]c(=O)c3n(C)c2cc1OC`: the pIC50 with NIH3T3 [1] was 5.48; in the assay on NIH3T3 [2] it was 4.75; in the assay with NIH3T3 [4], 4.86; in assay [3] it was 6.60.

Turning to `COc1ccc(C2=CCNC(=O)c3c2c2cc(OC)c(OC)cc2n3C)cc1`, in the assay on NIH3T3 [1], the pIC50 was 5.00.

Consider `COc1cc2c3c(n(C)c2cc1OC)C(=O)NCC=C3`, for which the pIC50 in the assay on NIH3T3 [1] was 5.11.

For `COc1cc2[nH]c3c(=O)[nH]c(-c4ccccc4)cc3c2cc1OC`, the pIC50 in the assay with NIH3T3 [1] is 4.88.

Regarding `COc1cc2c3c(-c4cccc(O)c4)c[nH]c(=O)c3n(C)c2cc1OC`, the pIC50 in the assay on NIH3T3 [1] is 5.49; in the assay on NIH3T3 [2] it was 5.17; in the assay with NIH3T3 [4], 5.21; in assay [3], 7.05.

`COc1ccc(CN2CC=C(c3ccc(O)cc3)c3c(n(C)c4cc(OC)c(OC)cc34)C2=O)cc1` gave a negative logarithm of the IC50 (pIC50) in the assay on NIH3T3 [1] of 5.17.

On to `Cn1c2ccccc2c2c(-c3ccc(O)cc3)c[nH]c(=O)c21`, for which the pIC50 is 4.76 in the assay with NIH3T3 [1], less than 4.52 in the assay with NIH3T3 [2] and less than 4.52 in the assay on NIH3T3 [4].

For `COc1cc2c3c(C)c[nH]c(=O)c3n(C)c2cc1OC`, the negative-log IC50 (pIC50) was 5.25 with NIH3T3 [1], 4.97 in the assay on NIH3T3 [2] and less than 6.22 in assay [3].

Turning to `COc1cc2[nH]c3c(c2cc1OC)C(c1ccc(O)cc1)=CCNC3=O`, the pIC50 with NIH3T3 [1] was 4.70.

On to `COc1cc2c3c(-c4ccc(O)cc4)c[nH]c(=O)c3n(C)c2cc1OC`, for which the pIC50 with NIH3T3 [1] is 5.71; in the assay on NIH3T3 [2], 5.14; in the assay on NIH3T3 [4], 5.18. Also, the result with NIH3T3 [5] was Active.
